# Source: ChEMBL document CHEMBL1821706, “Unprecedented citrinin trimer tricitinol B functions as a novel topoisomerase IIα inhibitor” (J Med Chem, 2011)
# The source made the active and inactive calls. No cut-off for these calls is given here.
# Assays:
# HCT-116 [1] = test: Induction of apoptosis in human HCT116 cells assessed as activation of caspase 8 at 2.5 to 10 uM after 24 hrs by Western blotting; assay type: functional, cell-based
# Summary of the method: (§1)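 Cells (2×10^5/mL) were exposed to 2.5–10 μM for 24 h, then whole-cell lysates were made. Pro-/cleaved caspase-3, caspase-8, pro-/cleaved caspase-9, PARP (116 kDa full length, 85 kDa fragment) and Bid were probed by Western blot with ECL detection.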
# HCT-116 [2] = test: Induction of apoptosis in human HCT116 cells assessed as Bid cleavage at 2.5 to 10 uM after 24 hrs by Western blotting; assay type: functional, cell-based; summary of the method: as §1
# [3] = molecular target: DNA topoisomerase 2-alpha (Homo sapiens) (UniProt P11388); test: Inhibition of human topoisomerase 2alpha-mediated relaxation of supercoiled pBR322 DNA after 30 mins by agarose gel electrophoresis
# Summary of the method: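 Supercoiled pBR322 (0.25 μg) incubated with 0.75 unit topo IIα at 37 °C for 30 min. SDS stop. Supercoiled and relaxed forms resolved on 1% agarose/TAE, ethidium bromide stain.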
# HL-60 [4] = test: Induction of apoptosis in human HL60 cells assessed as PARP cleavage at 10 uM after 24 hrs by Western blotting preincubated for 2 hrs with 20 uM pancaspase inhibitor Z-VAD-FMK; assay type: functional, cell-based
# Summary of the method: (§2)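 HL60 cells were pretreated with 20 μM Z-IETD-FMK, Z-LEHD-FMK or Z-VAD-FMK, then cultured with 10 μM compound for 24 h. Cleaved PARP and caspases were probed by Western blot. Three independent experiments were run.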
# [5] = molecular target: DNA topoisomerase 2-alpha (Homo sapiens) (UniProt P11388); test: Induction of human topoisomerase 2alpha-mediated poststrand-passage DNA cleavage after 6 mins by agarose gel electrophoresis
# Summary of the method: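 Supercoiled pBR322 (0.25 μg) was incubated with 6 units of topo II in cleavage buffer containing 5 mM MgCl2 at 37 °C for 6 min; the post-strand-passage reactions also received 1 mM APPNHP. Reactions were stopped with SDS and proteinase K, digested at 50 °C for 30 min, heated to 70 °C, and run on 1% agarose gels.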
# HeLa = test: Selectivity ratio of IC50 for human HMEC cells to IC50 for HeLa cells
# HMEC [6] = test: Selectivity ratio of IC50 for human HMEC cells to IC50 for 786-O cells
# HMEC [7] = test: Selectivity ratio of IC50 for human HMEC cells to IC50 for HL60 cells
# [8] = molecular target: DNA topoisomerase 2-alpha (Homo sapiens) (UniProt P11388); test: Inhibition of human topoisomerase 2alpha-mediated decatenation of kDNA after 30 mins by agarose gel electrophoresis in presence of ATP
# Summary of the method: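 Decatenation of 0.25 μg kDNA by 0.75 unit topo IIα at 37 °C for 30 min. Stopped with SDS. Run on 1% agarose in TAE at 4 V/cm for 2 h and stained with ethidium bromide.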
# [9] = molecular target: DNA topoisomerase 2-alpha (Homo sapiens) (UniProt P11388); test: Inhibition of human topoisomerase 2alpha-mediated poststrand-passage DNA religation after 6 mins by agarose gel electrophoresis
# Summary of the method: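 Topo II (6 units) with 0.25 μg supercoiled pBR322 in cleavage buffer with 1 mM APPNHP and 5 mM MgCl2. Cleavage/religation equilibrium set at 37 °C for 6 min. Compound added just before religation, which was started by a rapid shift from 37 to 55 °C for 5 min. SDS stop, then 1% agarose electrophoresis.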
# HMEC [10] = test: Selectivity ratio of IC50 for human HMEC cells to IC50 for SGC7901 cells
# HL-60 [11] = test: Induction of apoptosis in human HL60 cells assessed as increase in cleaved caspase 3 levels after 24 hrs by Western blotting; assay type: functional, cell-based; summary of the method: as §1
# HL-60 [12] = test: Induction of apoptosis in human HL60 cells assessed as DNA ladder formation at 2.5 to 10 uM using Annexin-V/PI double-staining by flow cytometric analysis; assay type: functional, cell-based; conditions: TDE = time-dependent effect
# Summary of the method: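 HL60 cells were treated with 2.5, 5.0, 7.5 or 10.0 μM for 24 h for DNA ladder analysis, representative of three experiments. Apoptotic fractions were measured after 2.5–10 μM for 24 h, or 10 μM over a time course, by Annexin/PI staining and flow cytometry (early plus late apoptotic cells), as mean ± SD of three experiments.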
# HCT-116 [13] = test: Induction of apoptosis in human HCT116 cells assessed as accumulation at G0/G1 phase at 5 uM after 24 hrs using PI staining based flow cytometric analysis (reference value: 48.77%)
# HMEC [14] = test: Selectivity ratio of IC50 for human HMEC cells to IC50 for PC3 cells
# HL-60 [15] = test: Induction of DNA damage in human HL60 cells assessed as increased histone H2AX expression after 1 hr by agarose gel electrophoresis; assay type: functional, cell-based
# HL-60 [16] = test: Induction of apoptosis in human HL60 cells assessed as caspase 8 cleavage at 10 uM after 24 hrs by Western blotting preincubated for 2 hrs with 20 uM caspase 8 inhibitor Z-IETD-FMK; assay type: functional, cell-based; summary of the method: as §2
# HCT-116 [17] = test: Induction of apoptosis in human HCT116 cells assessed as increase in cleaved caspase 3 levels after 24 hrs by Western blotting; assay type: functional, cell-based; summary of the method: as §1
# HL-60 [18] = test: Induction of apoptosis in human HL60 cells assessed as activation of caspase 9 at 10 uM after 24 hrs by Western blotting preincubated for 2 hrs with 20 uM caspase 9 inhibitor Z-LEHD-FMK; assay type: functional, cell-based; summary of the method: as §2
# MCF7 = test: Cytotoxicity against human MCF7 cells after 72 hrs by SRB assay; assay type: functional, cell-based; conditions: MCF7, 72 h
# Summary of the method: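 Adherent human tumour lines were seeded and exposed in triplicate to graded compound concentrations at 37 °C for 72 h. Growth was read by sulforhodamine B staining. IC50 (50% growth inhibition) was obtained by the Logit method from at least three independent experiments and reported as mean ± SD.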
# HMEC [19] = test: Selectivity ratio of IC50 for human HMEC cells to IC50 for SKOV3 cells
# KB = test: Drug resistance index, ratio of IC50 for vincristine-resistant human KB cells to IC50 for human KB cells; assay type: functional
# HL-60 [20] = test: Cytotoxicity against human HL60 cells after 72 hrs by MTT assay; assay type: functional, cell-based; conditions: HL-60, 72 h
# Summary of the method: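 Cells were treated in triplicate with graded concentrations for 72 h at 37 °C and read by MTT. IC50 is the concentration giving 50% growth inhibition, derived by the Logit method from at least three independent experiments and given as mean ± SD.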
# HL-60 [21] = test: Induction of apoptosis in human HL60 cells assessed as activation of caspase 8 at 2.5 to 10 uM after 24 hrs by Western blotting; assay type: functional, cell-based; summary of the method: as §1
# [22] = molecular target: DNA topoisomerase 2-alpha (Homo sapiens) (UniProt P11388); test: Inhibition of human topoisomerase 2alpha-mediated unwinding of linearized pBR322 assessed as DNA intercalation at 8 to 200 uM
# Summary of the method: (§3)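 Unwinding (intercalation) test: EcoRI-linearized pBR322 (0.1 μg) incubated with compound and 2 units T4 DNA ligase in ligase buffer at 22 °C for 30 min. Stopped at 60 °C for 10 min, compound removed by phenol extraction, ligation products resolved on agarose gel.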
# [23] = molecular target: DNA topoisomerase 2-alpha (Homo sapiens) (UniProt P11388); test: Inhibition of human topoisomerase 2alpha-mediated unwinding of linearized pBR322 assessed as DNA intercalation at 2 to 50 uM; summary of the method: as §3
# HL-60 [24] = test: Induction of apoptosis in human HL60 cells assessed as decrease in procaspase 3 expression after 24 hrs by Western blotting; assay type: functional, cell-based; summary of the method: as §1
# HMEC [25] = test: Cytotoxicity against human HMEC cells after 72 hrs by MTT assay; assay type: cell-based
# Sequence of DNA topoisomerase 2-alpha (Homo sapiens) (P11388 whole entry): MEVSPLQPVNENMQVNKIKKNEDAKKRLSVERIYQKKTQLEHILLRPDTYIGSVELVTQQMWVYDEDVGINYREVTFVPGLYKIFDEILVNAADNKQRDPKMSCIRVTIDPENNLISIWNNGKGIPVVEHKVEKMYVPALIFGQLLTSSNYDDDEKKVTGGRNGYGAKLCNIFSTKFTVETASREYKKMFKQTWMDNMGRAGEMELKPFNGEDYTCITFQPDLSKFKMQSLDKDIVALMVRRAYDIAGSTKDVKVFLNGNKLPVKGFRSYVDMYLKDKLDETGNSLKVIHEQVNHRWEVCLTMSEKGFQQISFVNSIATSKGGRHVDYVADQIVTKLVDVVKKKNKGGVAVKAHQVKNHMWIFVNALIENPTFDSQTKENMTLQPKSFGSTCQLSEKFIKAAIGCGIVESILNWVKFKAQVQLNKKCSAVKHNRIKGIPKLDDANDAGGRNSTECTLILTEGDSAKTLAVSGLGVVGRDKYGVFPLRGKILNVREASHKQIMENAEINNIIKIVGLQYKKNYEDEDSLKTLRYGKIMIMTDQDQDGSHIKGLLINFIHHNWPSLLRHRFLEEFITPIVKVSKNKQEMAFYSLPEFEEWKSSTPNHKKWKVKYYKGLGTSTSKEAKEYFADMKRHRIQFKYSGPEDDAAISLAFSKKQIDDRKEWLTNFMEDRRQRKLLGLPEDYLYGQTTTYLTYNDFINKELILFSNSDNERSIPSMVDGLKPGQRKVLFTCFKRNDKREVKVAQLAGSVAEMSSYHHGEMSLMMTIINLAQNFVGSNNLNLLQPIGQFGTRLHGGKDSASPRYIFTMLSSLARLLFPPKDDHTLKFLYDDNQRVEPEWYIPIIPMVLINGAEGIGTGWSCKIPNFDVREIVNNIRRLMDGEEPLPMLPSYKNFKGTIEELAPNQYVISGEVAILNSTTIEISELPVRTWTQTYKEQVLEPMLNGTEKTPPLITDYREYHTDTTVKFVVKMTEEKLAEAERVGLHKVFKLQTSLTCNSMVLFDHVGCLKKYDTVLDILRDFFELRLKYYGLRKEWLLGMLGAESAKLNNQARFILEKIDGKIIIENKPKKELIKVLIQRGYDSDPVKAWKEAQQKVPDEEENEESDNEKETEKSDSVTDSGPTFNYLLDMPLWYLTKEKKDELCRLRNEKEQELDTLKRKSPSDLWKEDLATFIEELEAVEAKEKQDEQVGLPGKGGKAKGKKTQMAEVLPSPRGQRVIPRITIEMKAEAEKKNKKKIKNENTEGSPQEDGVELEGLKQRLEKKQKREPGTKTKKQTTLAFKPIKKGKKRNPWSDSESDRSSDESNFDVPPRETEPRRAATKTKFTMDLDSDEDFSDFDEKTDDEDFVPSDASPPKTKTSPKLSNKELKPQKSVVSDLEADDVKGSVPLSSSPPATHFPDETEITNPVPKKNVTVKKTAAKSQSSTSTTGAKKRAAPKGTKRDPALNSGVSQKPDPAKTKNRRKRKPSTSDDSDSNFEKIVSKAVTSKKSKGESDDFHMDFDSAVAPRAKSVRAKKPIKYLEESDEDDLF
smiles,measurement,setting,value
COC1O[C@H](C)[C@@H](C)c2c(C)c3c(c(O)c21)[C@@H]1O[C@H](C)[C@@H](C)c2c(C)c(O)c([C@H]4O[C@H](C)[C@@H](C)c5c(C)c(O)cc(O)c54)c(c21)O3 (stereo partly drawn) [TRICITRINOL B],Activity,HCT-116 [1],Active
same,Activity,HCT-116 [2],Active
same,inhibition,[3],Dose-dependent effect
same,Activity,HL-60 [4],inactive
same,Activity,[5],Dose-dependent effect
same,Ratio IC50,HeLa,2
same,Ratio IC50,HMEC [6],2
same,Ratio IC50,HMEC [7],2
same,inhibition,[8],Dose-dependent effect
same,inhibition,[9],Dose-dependent effect
same,Ratio IC50,HMEC [10],2
same,Activity,HL-60 [11],Dose-dependent effect
same,Activity,HL-60 [12],tde
same,Activity,HCT-116 [13],37.52%
same,Ratio IC50,HMEC [14],2
same,Activity,HL-60 [15],Dose-dependent effect
same,Activity,HL-60 [16],inactive
same,Activity,HCT-116 [17],Dose-dependent effect
same,Activity,HL-60 [18],Active
same,IC50,MCF7,5.76 µM
same,Ratio IC50,HMEC [19],2
same,Ratio IC50,KB,0.94
same,IC50,HL-60 [20],3.2 µM
same,Activity,HL-60 [21],Active
same,inhibition,[22],Active
same,inhibition,[23],Active
same,Activity,HL-60 [24],Dose-dependent effect
same,IC50,HMEC [25],7.89 µM
